# Laboratory results: ChEMBL document CHEMBL1137143, “Synthesis of C8-linked pyrrolo[2,1-c][1,4]benzodiazepine-acridone/acridine hybrids as potential DNA-binding agents” (Bioorg Med Chem Lett, 2004)
# Tests used:
# M14 = experiment: In vitro cytotoxicity was determined against M14 cell line; type: functional; settings: Homo sapiens, read-out: LC50 (the source's name)
# A498 = experiment: In vitro cytotoxicity was determined against A498 cell line; type: functional; settings: Homo sapiens, read-out: LC50 (the source's name)
# NCI-H23 = experiment: In vitro cytotoxicity was determined against NCI-H23 cell line; type: functional; settings: Homo sapiens, read-out: LC50 (the source's name)
# UACC-62 = experiment: In vitro cytotoxicity was determined against UACC-62 cell line; type: functional; settings: Homo sapiens, read-out: LC50 (the source's name)
# Nucleic Acid [1] = experiment: (§1) DNA-binding ability was determined by thermal denaturation method using calf thymus (CT) DNA; expressed as Delta Tm after 0 hr; type: functional; settings: Bos taurus
# Summary of the method: (§2)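 Thermal melting of CT-DNA, 100 µM, with ligand at 20 µM (1:5 PBD:DNA molar ratio) in 10 mM sodium phosphate + 1 mM EDTA, pH 7.00; incubated at 37 °C for 0 h or 18 h before melting. ΔTm taken relative to DNA alone, whose Tm is a mean of 10 separate determinations.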
# Nucleic Acid [2] = experiment: (§3) DNA-binding ability was determined by thermal denaturation method using calf thymus (CT) DNA; expressed as Delta Tm after 18 hr; type: functional; settings: Bos taurus; summary of the method: as §2
# Bos taurus [3] = species on record: Bos taurus; experiment: as §1; type: functional, organism-based; summary of the method: as §2
# Bos taurus [4] = species on record: Bos taurus; experiment: as §3; type: functional, organism-based; summary of the method: as §2
Compound,CC50 (M14) [nM],CC50 (A498) [nM],CC50 (NCI-H23) [nM],CC50 (UACC-62) [nM],ΔTm (Nucleic Acid [1]) [°C],ΔTm (Nucleic Acid [2]) [°C],ΔTm (Bos taurus [3]) [°C],ΔTm (Bos taurus [4]) [°C]
COc1cc2c(cc1OCCCNC(=O)c1cccc3c(O)c4ccccc4nc13)N=C[C@@H]1CCCN1C2=O,< 10,50,70,< 10,11,12.5,,
COc1cc2c(cc1OCCNC(=O)c1cccc3cc4ccccc4nc13)N=C[C@@H]1CCCN1C2=O,,,,,3.1,5,,
COc1cc2c(cc1O)N=C[C@@H]1CCCN1C2=O,,,,,0.4,0.7,,
COc1cc2c(cc1OCCCNC(=O)c1cccc3cc4ccccc4nc13)N=C[C@@H]1CCCN1C2=O,,,,,5.9,7.7,,
COc1cc2c(cc1OCCNC(=O)c1cccc3c(O)c4ccccc4nc13)N=C[C@@H]1CCCN1C2=O,,,,,4.7,5.7,4.7,5.7
